Compound activity as filed in PubChem.
NR3A LBD binder: binders of NR3A ligand-binding domain, primary screen, biophysical, differential scanning fluorimetry, uHTS. Glutamate receptor ionotropic, NMDA 3A (GRIN3A) ligand-binding domain. NR3A LBD differential scanning fluorimetry, Tm shift; 0% = protein alone, 100% = glycine-bound protein. Tm shift relative to glycine control, % at 25 µM. 2.5% of 340,000 active;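 active means melting temperature shift of at least 10% of the positive control shift, at one fixed dose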
ADAM10 inh: human ADAM10 inhibitors, primary screen, biochemical, QFRET, HTS; recombinant ADAM10, EDANS/DABCYL FRET peptide cleavage, 3 h; inhibition, % at 7 µM; 0.62% of 370,000 active; AID 720582, 2013;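 active means inhibition above a per-campaign cutoff equal to the mean of compounds falling between control-based bounds plus 3 SD, cut at about 20% in these data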;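 further: 0% = DMSO wells while the 100% control is not disclosed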
Target sequence (O14672 214-748 limits assumed): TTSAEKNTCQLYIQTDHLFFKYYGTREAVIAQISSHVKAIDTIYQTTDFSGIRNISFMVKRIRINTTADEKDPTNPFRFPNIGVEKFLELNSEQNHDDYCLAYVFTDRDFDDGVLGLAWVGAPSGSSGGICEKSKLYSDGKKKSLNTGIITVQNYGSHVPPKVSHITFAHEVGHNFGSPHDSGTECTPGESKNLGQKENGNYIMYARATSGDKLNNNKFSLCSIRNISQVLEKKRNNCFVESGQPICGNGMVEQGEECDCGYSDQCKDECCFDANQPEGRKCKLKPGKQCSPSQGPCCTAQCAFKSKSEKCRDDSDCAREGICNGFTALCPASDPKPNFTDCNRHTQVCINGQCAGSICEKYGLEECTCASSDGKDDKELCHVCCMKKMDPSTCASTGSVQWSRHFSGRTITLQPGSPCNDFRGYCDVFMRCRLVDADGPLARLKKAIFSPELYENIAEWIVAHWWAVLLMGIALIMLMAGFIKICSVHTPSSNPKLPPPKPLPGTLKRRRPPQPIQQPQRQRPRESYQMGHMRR
SKN-1 inh: suppressors of acrylamide-induced Pgst-4::GFP reporter in worms, primary screen, SKN-1 inhibitor project, whole organism, uHTS, GFP/RFP fluorescence ratio, strain VP596; C. elegans VP596 Pgst-4::GFP/RFP ratio, 24 h; inhibition, % at 21.8 µM; 0.49% of 360,000 active; AID 624304, 2012;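 active means interference check ratio from 0.5 to 1.5 plus GFP to RFP signal ratio inhibition reaching or exceeding a fixed threshold, cut at about 30% in these data, passing the limit was not always enough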
ADAM17 inh: ADAM17 inhibitors, primary screen, biochemical, QFRET; recombinant ADAM17, EDANS/DABCYL FRET peptide cleavage; inhibition, % at 6.95 µM; 0.83% of 370,000 active; Disintegrin and metalloproteinase domain-containing protein 17 (Homo sapiens), P78536;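 active means inhibition above the mean of compounds lying between control limits plus 3 SD, set per campaign, cut at about 8.5% in these data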;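 further: 0% = DMSO-only wells as the low control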
MPTP inh: mitochondrial permeability transition pore inhibitors, primary screen, biochemical, isolated mouse mitochondria, absorbance | Ca2+ swelling absorbance, 30 min | inhibition, % at 10 µM | 1.4% of 360,000 active | AID 602449, 2012;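 active means inhibition of 50% or more, scaled per plate between neutral and stimulator controls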;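 further: 0% = DMSO wells given calcium and 100% = 1 mM EGTA wells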
MT1-MMP act inh: blockers of MT1-MMP proenzyme processing, primary screen, HT1080 RFP-PRO-GFP cells, GFP/RFP fluorescence. Matrix metalloproteinase-14 (Homo sapiens), P50281. GFP/RFP ratio fluorescence, overnight; percent of plate control window, DMSO zero. GFP/RFP ratio change, % at 20 µM. 0.061% of 360,000 active. AID 651647, 2012;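 active means GFP/RFP ratio change of at least 30% with cell ATP level not reduced by more than half and red fluorescence within 50% of control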
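Compound: 20 µM single dose, 1% DMSO / System: HT1080 RFP-PRO-GFP cells / Controls: DMSO and RFP-L50D-GFP cell wells / Read-out basis: GFP/RFP fluorescence ratio / Schedule: overnight compound exposure at 37 °C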
Numbers without * were called inactive; i = inactive; / = no result given; ! = a repeat was not active. Compounds with a hit are over-represented: about 4.7% of the library has one in this group of screens.

SMILES	NR3A LBD binder	ADAM10 inh	SKN-1 inh	ADAM17 inh	MPTP inh	MT1-MMP act inh
CC(=O)NC(=S)Nc1ccccc1N1CCCCC1	13.0*	3.5	5.9	1.4	0.2	2.6
O=C(COC(=O)CCC1CCCC1)Nc1nc2c(F)c(F)c(F)cc2s1	21.9*	-3.0	4.7	-1.2	13.7	1.3
CCN1CCC(O)(/C=C/c2ccc(C(C)C)cc2)C(C(=O)/C=C/c2ccc(C(C)C)cc2)C1 (stereo not drawn)	24.1*	-1.7	-0.6	-2.0	35.1	-1.3
CCOC(=O)C1=C(Nc2ccccc2)CC(C)(O)C(C(=O)OCC)C1c1ccc(Cl)cc1 (stereo not drawn)	0.2	2.6	44.2*!	1.6	-2.9	-1.8
NC(=O)c1ccc(NC(=O)Nc2ccc3c(c2)OCO3)cc1	13.0*	-4.5	-3.6	-1.5	-0.2	0.8
COc1ccc(Cl)cc1-c1cc(C(=O)Nc2ccc(Br)cc2)[nH]n1	/	4.3	15.5	3.7	1.3	1.4
COc1ccccc1-c1c(C(F)(F)F)oc2cc(OC(=O)c3cccc([N+](=O)[O-])c3C)ccc2c1=O	0.5	3.7	35.8*	-2.5	9.3	3.5
O=C1C(Cl)=C(Nc2ccccc2O)C(=O)N1c1ccccc1	-6.9	2.7	-11.3	-6.2	6.6	-10.7
Brc1ccc(-c2cn3ccccc3n2)s1	-31.9	-4.0	83.8*	-3.0	-4.3	0.1
COc1ccc(C(=O)Nc2ccccc2C(=O)N/N=C/c2ccncc2)cc1OC	-0.1	-2.5	2.0	0.4	-0.6	2.2
COc1ccc(C(C)=O)cc1CSc1nc2cc(C(=O)O)ccc2c(=O)n1Cc1ccccc1	1.4	-8.9	-1.2	0.4	-5.9	8.7
CCc1sc(C(=O)Nc2ccc(NC(C)=O)cc2)cc1C	11.1*	-5.4	-0.4	0.8	-0.9	14.1
COc1ccc2nc(N/C(N)=N/C(=S)Nc3ccccc3)nc(C)c2c1	18.6*	-75.1	8.8	-27.2	-2.5	2.1
Nc1sccc1C(=O)NCc1ccccc1	/	-62.2	38.5*	-14.8	0.8	1.7
Cc1nonc1NC(=O)CSc1nc(C2CCCCC2)nc2ccccc12	-5.8	5.2	35.0	0.9	39.5	-6.5
Nc1ccc(C(=O)OCc2csc(-c3ccccc3)n2)cc1[N+](=O)[O-]	29.4*	4.5	-3.7	1.9	1.5	7.2
Cn1nccc1-c1ccc(C(=O)Nc2cccc(NS(C)(=O)=O)c2)c2occc12	/	-12.8	37.0*	-4.8	-0.1	2.1
NC(=O)c1ccc2nc(NC(=O)c3ccc(N)cc3)sc2c1	13.9*	-9.7	0.0	-8.2	-0.7	-2.2
O=C(NCCCn1ccnc1)Nc1ccc(Cl)cc1	-0.3	-3.6	10.7	-4.2	17.8	1.4
O=C(Cc1ccccc1)NS(=O)(=O)c1ccc(N=NN2CCOCC2)cc1	0.6	3.1	-4.5	0.7	0.7	2.7
O=C(CSc1nccn1-c1cccc(Cl)c1)Nc1ccc2c(c1)OCCO2	2.9	-10.7	-10.2	0.0	-2.2	1.4
COc1ccc(/C=N/NC(=O)c2nc(Cl)c(Cl)c(N)c2Cl)cc1COc1ccc(F)cc1F	10.0*	-1.7	-5.0	-5.5	-1.1	-1.1
COc1cccc(CN(C)C(=O)c2cc(COc3c(F)cccc3F)on2)c1	-0.7	4.3	1.9	-1.4	-0.5	2.0
Cc1ccccc1NS(=O)(=O)c1nnc(NC(=O)CC(C)C)s1	1.2	-3.3	11.4	0.1	0.4	-2.6
Cc1ccc(/C=N/NC(=O)c2nnn(-c3nonc3N)c2CNc2ccccc2)cc1	34.6*	-6.7	3.5	2.2	3.8	1.4
SMILES	NR3A LBD binder	ADAM10 inh	SKN-1 inh	ADAM17 inh	MPTP inh	MT1-MMP act inh
CCOC(=O)N1CCN(C(=O)c2ccccc2NC(=O)c2ccc(C(C)(C)C)cc2)CC1	-1.1	3.9	6.0	-4.8	-1.4	-3.1
COc1ccc(-n2c(SCC(=O)Nc3ccc(Cl)cc3)nc(O)c(Cc3ccccc3)c2=O)cc1	10.3*	13.4	-5.5	4.4	12.8	3.0
CC(C)c1ccc(/C=C2\C(=O)N(CCN3CCOCC3)C(=S)N2C)cc1	2.1	-3.0	2.2	-0.5	-0.4	-4.0
CCN(CCCNC(=O)Cn1ncc2c([nH]c3ccc(C)cc32)c1=O)c1cccc(C)c1	-9.9	/	-11.6	/	-0.3	2.0
CCn1c(CSc2nnc3ccccn23)nc2cc(C(=O)O)ccc21	-2.4	2.3	64.9	-3.1	-0.1	41.8*
CCCCNC(=S)Nc1ccc2cn[nH]c2c1	21.3*	1.7	-3.2	-3.1	-1.2	-2.0
CC1=C(C#N)c2nc(N)c(C#N)c(C)c2/C1=C\c1ccc(-c2ccccc2C(=O)O)o1	-9.1	-42.4	43.4*	-15.7	6.0	49.2
O=C(O)Cc1cn(-c2ccccc2)nc1-c1ccc(Cl)cc1	12.1*	3.7	3.1	0.3	-0.5	4.0
C/C(=N\NC(=O)c1nc2ccccn2c1C)c1ccc2c(c1)OCO2	-0.2	6.0	10.6	0.9	-0.3	3.0
COc1ccc(NS(=O)(=O)c2cccc(C(=O)N/N=C(/C)c3ccc(-n4ccnc4)cc3)c2)cc1	-3.4	-15.8	-7.0	-3.0	0.6	0.0
CC(=O)c1c(C)nn(C(=O)N2CCOCC2)c1C	0.6	0.3	-19.8	2.9	-0.1	0.2
CC1(C)Cc2c(c(=S)nc(-c3ccccc3)n2CCO)CO1	0.1	7.1	11.9	1.5	-0.6	3.2
C=CCN(C(=O)CCC(=O)Nc1cc(C)on1)C(C(=O)NC(C)(C)C)c1cccc(OC)c1OC (stereo not drawn)	401.4*	2.5	27.9	-7.5	1.1	1.4
CCN(CC)CCN1C(=O)c2ccccc2NC1c1ccc(C)cc1 (stereo not drawn)	14.2*	i	6.1	-270.6	0.8	-6.6
COc1ccc(-c2csc(C(O)c3ccc(OC)cc3)n2)cc1 (stereo not drawn)	/	-16.4	-4.3	-1.6	4.9	-1.0
Cc1nc(Nc2ccccc2Cl)sc1C(=O)Nc1ccccc1	9.2	1.1	11.9	2.4	2.5	-3.0
COc1ccccc1/C=C/C=N/NC(=O)c1ccncc1	-17.6	-18.5	4.4	-4.1	-0.6	-1.0
CC(C)C[C@@H](CN1CCCC1CN1C(=S)NC[C@@H]1Cc1ccc(O)cc1)N1C[C@H](Cc2ccccc2)N(CC2CCCCCC2)C1=S (stereo partly drawn)	11.9*	1.3	14.9	0.5	3.1	-3.0
CC(=O)N1CCN(C(=O)c2ccc(NS(=O)(=O)c3ccc(Cl)c(Cl)c3)cc2)CC1	2.9	5.8	9.2	5.1	-1.4	1.7
O=C(O)COc1ccc(NC(=O)c2ccc3c(c2)C(=O)N(Cc2ccccc2)C3=O)cc1	10.3*	-28.0	11.3	-2.2	-1.8	-0.8
O=C(COc1cccc([N+](=O)[O-])c1)NN1C(=O)c2ccccc2C1=O	546.0*	-5.9	6.3	-4.9	0.9	-2.2
